From ChEMBL document CHEMBL1122356, “The antihypertensive and positive inotropic diterpene forskolin: effects of structural modifications on its activity” (J Med Chem, 1983)
Activity calls are given as the source filed them. The calls are words filed in the database; no cut-off is given here.

What was measured:
Rattus norvegicus [1] = species on record: Rattus norvegicus; experiment: Difference in systolic blood pressure observed prior to the first application and 2 hr after the fifth application to spontaneously hypertensive rats (SHR); assay type: functional, Artery
Method in brief: (§1)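 Groups of six conscious male SH rats (Wistar-Okamoto origin, 250-300 g, 12-16 weeks; systolic pressure >160 mmHg) received 25 mg/kg po daily for 5 days as a 0.5% carboxymethylcellulose suspension, with vehicle controls. Systolic pressure was taken by tail-cuff after warming at 37-38 °C for 10 min, before the first dose and 2 h after each dose. Paired t test; only falls >15 mmHg with p < 0.05 were listed.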

Felis catus [2] = species on record: Felis catus; experiment: Effective dose in cat was determined; assay type: functional
Method in brief: (§2)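 Cats of either sex (3.0-4.5 kg) under chloralose anesthesia (70 mg/kg iv). Compounds were dissolved in propylene glycol (10 mg/mL stock), diluted in distilled water and injected iv via the femoral vein at 30, 100, 300, 500 and 1000 µg/kg, three animals per dose. Fall in mean arterial pressure (femoral artery transducer) was read at 10 min. ED20 was taken from log dose-response curves.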

Cavia porcellus [3] = species on record: Cavia porcellus; experiment: Positive ionotropic activity (0.1x10E 6 g/mL) was determined in guinea pig; no significant activity; assay type: functional, organism-based
Rattus norvegicus [4] = experiment: Difference in systolic blood pressure observed prior to the first application and 2 hr after the fifth application at 5 mg/kg, po daily for 5 days to spontaneously hypertensive rats (SHR); assay type: functional, Artery
Method in brief: (§3)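 Male SH rats (Wistar-Okamoto derived, 250-300 g, 12-16 weeks old) with systolic pressure above 160 mmHg, in groups of six. The dose was given orally once daily for 5 days as a suspension in 0.5% carboxymethylcellulose, and a vehicle control group was run. Systolic pressure was read by tail-cuff after 10 min warming at 37-38 °C, before dosing and 2 h post-dose. Paired Student's t test.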

Rattus norvegicus [5] = species on record: Rattus norvegicus; experiment: Difference in systolic blood pressure observed prior to the first application and 2 hr after the fifth application to spontaneously hypertensive rats (SHR); NS denotes not significant; assay type: functional, organism-based; settings: Artery
Rattus norvegicus [6] = species on record: Rattus norvegicus; experiment: Difference in systolic blood pressure observed prior to the first application and 2 hr after the fifth application to spontaneously hypertensive rats(SHR); assay type: functional, Artery; method in brief: as §1
Rattus norvegicus [7] = experiment: Difference in systolic blood pressure observed prior to the first application and 2 hr after the fifth application at 10 mg/kg, po daily for 5 days to spontaneously hypertensive rats (SHR); assay type: functional, Artery; method in brief: as §3
Rattus norvegicus [8] = experiment: Difference in systolic blood pressure observed prior to the first application and 2 hr after the fifth application at 20 mg/kg, po daily for 5 days to spontaneously hypertensive rats (SHR); assay type: functional, Artery; method in brief: as §3
Felis catus [9] = experiment: Percent fall in blood pressure, 10 min after intravenous administration at doses 500 ug/kg in cat; assay type: functional; method in brief: as §2
Cavia porcellus [10] = species on record: Cavia porcellus; experiment: Positive ionotropic activity determined as effective concentration in guinea pig; Range 6.8*10e-7 to 1.75x10E-6M; assay type: functional, organism-based
Felis catus [11] = experiment: Percent fall in blood pressure, 10 min after intravenous administration at doses 300 ug/kg in cat; assay type: functional; method in brief: as §2

Structure (SMILES) | Delta blood pressure (Rattus norvegicus [1]) [mmHg] | ED20 (Felis catus [2]) [mg/kg] | Activity (Cavia porcellus [3]) | other results
C=C[C@@]1(C)CC(=O)[C@@H]2C3(C)CCCC(C)(C)[C@@H]3C(O)C(OC(C)=O)[C@@]2(C)O1 (stereo not given in full) | 0 | > 0.5 | no significant activity | 
C=C[C@@]1(C)CC(=O)[C@]2(O)C3(C)[C@@H](O)CCC(C)(C)[C@@H]3C(OC(C)=O)C(OC(=O)CC)[C@@]2(C)O1 (stereo not given in full) | 0 | > 0.5 |  | 
Nc1cc(N2CCCCC2)nc(N)[n+]1[O-] [MINOXIDIL] |  | > 0.5 | no significant activity | Delta blood pressure (Rattus norvegicus [4]): -51.2 mmHg
CN1CCN(CC(O)[C@@]2(C)CC(=O)[C@]3(O)C4(C)[C@@H](O)CCC(C)(C)[C@@H]4C(O)C(O)[C@@]3(C)O2)CC1.Cl.Cl (stereo not given in full) |  | > 0.5 | no significant activity | Delta blood pressure (Rattus norvegicus [5]): inactive
CC(=O)OC1C(O)[C@H]2C(C)(C)CC[C@H](O)C2(C)[C@@]2(O)C(=O)C[C@](C)(C=O)O[C@]12C (stereo not given in full) |  | > 0.5 |  | Delta blood pressure (Rattus norvegicus [6]): -22 mmHg
C=C[C@@]1(C)CC(=O)[C@]2(O)C3(C)[C@@H](OC)CCC(C)(C)[C@@H]3C(O)C(OC(C)=O)[C@@]2(C)O1 (stereo not given in full) | 0 | > 0.5 | no significant activity | 
C=C[C@@]1(C)CC(=O)[C@]2(O)C3(C)[C@@H](OC)CCC(C)(C)[C@@H]3C(OC(C)=O)C(O)[C@@]2(C)O1 (stereo not given in full) | -25.3 | > 0.5 | no significant activity | 
C=C[C@@]1(C)CC(=O)[C@]2(O)C3(C)[C@@H](O)CCC(C)(C)[C@@H]3C(O)C(OC(C)=O)[C@@]2(C)O1 (stereo not given in full) | -26 | 0.038 | no significant activity | 
C=C[C@@]1(C)CC(=O)[C@]2(O)C3(C)[C@@H](OC(=O)C(C)(C)C)CCC(C)(C)[C@@H]3C(O)C(OC(=O)C(C)(C)C)[C@@]2(C)O1 (stereo not given in full) |  | > 0.5 |  | Delta blood pressure (Rattus norvegicus [6]): 0 mmHg
C=C[C@@]1(C)CC(=O)[C@@]23OC(=O)O[C@H]4CCC(C)(C)[C@H](C5OC(=O)OC5[C@@]2(C)O1)C43C (stereo not given in full) | -23 | > 0.5 | no significant activity | 
C=C[C@@]1(C)CC(=O)[C@]2(O)C3(C)C(O)CCC(C)(C)[C@@H]3C(OC(C)=O)C(OC(C)=O)[C@@]2(C)O1 (stereo not given in full) | -24.3 | > 0.5 | no significant activity | 
C=C[C@@]1(C)CC(=O)[C@]2(O)C3(C)C(=O)CCC(C)(C)[C@@H]3C(O)C(OC(C)=O)[C@@]2(C)O1 (stereo not given in full) | 0 | > 0.5 | no significant activity | 
C=C[C@@]1(C)CC(=O)[C@@]23OS(=O)O[C@H]4CCC(C)(C)[C@H](C5OS(=O)OC5[C@@]2(C)O1)C43C (stereo not given in full) |  | > 0.5 | no significant activity | Delta blood pressure (Rattus norvegicus [6]): 0 mmHg
C=C[C@@]1(C)CC(=O)[C@]2(O)C3(C)[C@@H](O[Si](C)(C)C)CCC(C)(C)[C@@H]3C(O)C(OC(C)=O)[C@@]2(C)O1 (stereo not given in full) |  | > 0.5 |  | Delta blood pressure (Rattus norvegicus [6]): 0 mmHg
C=C[C@@]1(C)CC(=O)[C@]2(O)C3(C)[C@@H](OCCN(CC)CC)CCC(C)(C)[C@@H]3C(OC(C)=O)C(O)[C@@]2(C)O1.Cl (stereo not given in full) | -26.7 | > 0.5 | no significant activity | 
C=C[C@@]1(C)CC(=O)[C@]2(O)C3(C)[C@@H](O)CCC(C)(C)[C@@H]3C(O)C(OC(=O)CC)[C@@]2(C)O1 (stereo not given in full) | -25.3 | > 0.5 |  | 
C=C[C@@]1(C)CC(=O)[C@]2(O)C3(C)[C@@H](O)CCC(C)(C)[C@@H]3C3OC(=O)OC3[C@@]2(C)O1 (stereo not given in full) | -24.67 | > 0.5 |  | 

Structure (SMILES) | Delta blood pressure (Rattus norvegicus [1]) [mmHg] | ED20 (Felis catus [2]) [mg/kg] | Activity (Cavia porcellus [3]) | other results
C=C[C@@]1(C)C[C@H](O)[C@]2(O)C3(C)[C@@H](O)CCC(C)(C)[C@@H]3C(O)C(O)[C@@]2(C)O1 (stereo not given in full) |  | > 0.5 | no significant activity | Delta blood pressure (Rattus norvegicus [7]): -19.3 mmHg
CC[C@@]1(C)CC(=O)[C@]2(O)C3(C)[C@@H](O)CCC(C)(C)[C@@H]3C(O)C(OC(C)=O)[C@@]2(C)O1 (stereo not given in full) |  | > 0.5 |  | Delta blood pressure (Rattus norvegicus [8]): -15.7 mmHg
C=C[C@@]1(C)CC(=O)[C@]2(O)C3(C)[C@@H](O)CCC(C)(C)[C@@H]3C(O)C(OC(=O)OCC)[C@@]2(C)O1 (stereo not given in full) | 0 | > 0.5 | no significant activity | 
C=C[C@@]1(C)CC(=O)[C@]2(O)C3(C)[C@@H](OC(=O)Nc4ccccc4)CCC(C)(C)[C@@H]3C(O)C(OC(C)=O)[C@@]2(C)O1 (stereo not given in full) |  | > 0.5 |  | Delta blood pressure (Rattus norvegicus [5]): inactive
C=C[C@@]1(C)CC(=O)[C@]2(O)C3(C)[C@@H](O)CCC(C)(C)[C@@H]3C(O)C(OC(=O)CCC)[C@@]2(C)O1 (stereo not given in full) | -19.7 | > 0.5 | no significant activity | 
C=C[C@@]1(C)CC(=O)[C@]2(O)C3(C)[C@@H](OCc4ccccc4)CCC(C)(C)[C@@H]3C(O)C(OC(=O)C(C)(C)Br)[C@@]2(C)O1 (stereo not given in full) |  | > 0.5 |  | Delta blood pressure (Rattus norvegicus [6]): 0 mmHg
C=C[C@@]1(C)CC(=O)[C@@]23OC(=O)O[C@H]4CCC(C)(C)[C@H](C(O)C(OC(C)=O)[C@@]2(C)O1)C43C (stereo not given in full) | -16.7 | > 0.5 | no significant activity | 
CC(=O)OC1C(O)[C@H]2C(C)(C)CC[C@H](O)C2(C)[C@@]2(O)C(=O)C[C@](C)(C3CO3)O[C@]12C (stereo not given in full) |  | > 0.5 |  | Delta blood pressure (Rattus norvegicus [6]): -22.67 mmHg
C=C[C@@]1(C)CC(=O)[C@]2(O)C3(C)[C@@H](O)CCC(C)(C)[C@@H]3C(OC(=O)CC)C(O)[C@@]2(C)O1 (stereo not given in full) |  | > 0.5 |  | Delta blood pressure (Rattus norvegicus [8]): -26.33 mmHg
C=C[C@@]1(C)CC(=O)[C@]2(O)[C@@]3(C)[C@@H](O)CCC(C)(C)[C@@H]3[C@H](O)[C@H](O)[C@@]2(C)O1 | -24.6 | > 0.5 | no significant activity | Decrease in blood pressure (Felis catus [9]): 20%
C=C[C@@]1(C)CC(=O)[C@]2(O)C3(C)[C@@H](O)CCC(C)(C)[C@@H]3C(O)C(OC(=O)N(CC)CC)[C@@]2(C)O1 (stereo not given in full) | 0 | > 0.5 | no significant activity | 
C=C[C@@]1(C)CC(=O)[C@@]23OS(=O)O[C@H]4CCC(C)(C)[C@H](C(O)C(OC(C)=O)[C@@]2(C)O1)C43C (stereo not given in full) |  | > 0.5 | no significant activity | Delta blood pressure (Rattus norvegicus [6]): -31 mmHg
C=C[C@@]1(C)C[C@H](O)[C@]2(O)C3(C)[C@@H](O)CCC(C)(C)[C@@H]3C(O)C(OC(C)=O)[C@@]2(C)O1 (stereo not given in full) | 0 | > 0.5 |  | 
C=C[C@@]1(C)CC(=O)[C@]2(O)C3(C)[C@@H](O)CCC(C)(C)[C@@H]3C(OC(C)=O)C(O)[C@@]2(C)O1 (stereo not given in full) | -28 | > 0.5 | no significant activity | EC50 (Cavia porcellus [10]): 1.09 µM; Decrease in blood pressure (Felis catus [11]): 20%
C=C[C@@]1(C)CC(=O)[C@]2(O)C3(C)[C@@H](O)CCC(C)(C)[C@@H]3C(O)C(OS(=O)(=O)c3ccc(C)cc3)[C@@]2(C)O1 (stereo not given in full) |  | > 0.5 | no significant activity | Delta blood pressure (Rattus norvegicus [6]): -27.3 mmHg
C=C[C@@]1(C)CC(=O)[C@]2(O)C3(C)[C@@H](O)CCC(C)(C)[C@@H]3C(O)C(OC=O)[C@@]2(C)O1 (stereo not given in full) | -23.7 | > 0.5 | no significant activity | 
